Assay results as given in PMC11892073 (Journal of Enzyme Inhibition and Medicinal Chemistry, 2025).

Test system: DU-145 prostate cancer cells
Assay: In vitro antiproliferation assay
Format: cell-based
Settings: Homo sapiens, DU-145, 72 h, read-out: DU-145 (IC50, nM)
Summary of the method: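 DU-145 cells (ATCC) grown in medium with 10% (v/v) FBS, 50 units/ml penicillin and 50 µg/ml streptomycin at 37 °C, 5% CO2. Seeded at 5 × 10^4 cells/well, left overnight, then exposed to varying test compound concentrations for 72 h at 37 °C. A 5 mg/mL MTT solution was added for 4 h. Supernatant was removed by centrifugation and crystals dissolved in DMSO. A570 was read. IC50 came from nonlinear regression; mean ± SD, n = 3.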

CC[C@@H]1C(=O)N(C)c2cnc(Nc3ccc(C(=O)N[C@H]4CC[C@H](N5CCN(CC6CC6)CC5)CC4)cc3OC)nc2N1C(C)C [BI-6727, volasertib]
IC50: 4.03 ± 0.15 nM
